Assay results collected from several papers.
Compare with care: the assays were run in different laboratories.
Cell line: A549
Effect on: cell growth or viability

SMILES	assay	conditions	IC50 [µM]
Cc1ccc2c(-c3cc4c(CNCc5cccnc5)cnc(C)c4o3)cc(=O)oc2c1C	MTT	72 h	36.4
C=C(F)C(=O)N1CCN(c2nc(OC[C@@H]3CCCN3C)nc3c2CCN(c2cccc4cccc(Cl)c24)C3)C[C@@H]1CC#N	ATP luminescence		2.17
Cc1nc(N(C)c2ccc3c(c2)/C(=C/c2ccccc2Cl)C(=O)N3C)c2ccccc2n1	MTT		7.68
C[C@H](CCC(=O)O)[C@H]1CC[C@H]2[C@@H]3CC[C@@H]4C[C@H](O)CC[C@]4(C)[C@H]3CC[C@]12C	MTT	72 h	70
Cc1nc(Nc2ccc3c(c2)/C(=C/c2ccccc2Cl)C(=O)N3)c2ccccc2n1	MTT		5.67
O=C(C=Cc1ccccc1)Nc1cc(-c2ccnc(N3CCC(O)CC3)c2)ccn1	MTT	72 h	0.085
Cc1nc(Nc2ccc3c(c2)/C(=C/c2ccccc2)C(=O)N3Cc2ccccc2)c2ccccc2n1	MTT		44.7
C#Cc1cccc(Nc2ncnc3cc(OCCOC)c(OCCOC)cc23)c1	MTT	72 h	25.6
C=CC(=O)N1CCN(c2nc(=O)n(-c3c(C)ccnc3C(C)C)c3nc(-c4c(O)cccc4F)c(F)cc23)[C@@H](C)C1	ATP luminescence		> 10
Cc1ncc(CN2CCN(Cc3ccccn3)CC2)c2cc(C(=O)c3ccc4c(c3)OCCO4)oc12	MTT	72 h	57.2
O=C(O)c1ccc2c(c1)nc(Nc1cccc(Cl)c1)c1ccncc12	crystal violet	48 h	10.5
CN(C)C/C=C/C(=O)Nc1cc2c(Nc3ccc(F)c(Cl)c3)ncnc2cc1O[C@H]1CCOC1	MTT	72 h	48.5
COc1cc2ncnc(Nc3ccc4c(c3)/C(=C/c3cccc(Cl)c3)C(=O)N4C)c2cc1OC	MTT		9.19
